High-throughput results as filed in PubChem BioAssay.
KCNQ1 block: inhibitors of human KCNQ1 potassium channel; P51787; CHO-K1 KCNQ1, FluxOR thallium flux fluorescence; stronger effect = higher value; B-score at 10 µM; 310,000 compounds, 1.3% hits;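 active = compounds whose thallium flux B-score, printed positive for inhibition, exceeds three library SD while starting fluorescence stays within three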;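 also: channel opened by potassium depolarization with thallium stimulus after 20 min compound exposure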
Kir21 block: Kir2.1 (mouse) channel inhibition | P35561 | HEK293-Kir2.1, FluxOR thallium flux fluorescence; stronger effect = lower value | B-score at 10 µM | 310,000 compounds, 0.85% hits;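 active = fluorescence ratio B-score at or below minus 3 SD of library scores, with starting-brightness B-score within 2 SD, cut at about -4.2 in these data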;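 also: channel flux triggered by added potassium and thallium sulfate stimulus; B-score of peak minus minimum fluorescence over baseline after thallium stimulus; more negative B-score means stronger Kir2.1 block with less thallium influx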
KCNQ1 act: human KCNQ1 channel potentiation or activation | P51787 | CHO-K1 KCNQ1, thallium flux FluxOR fluorescence; stronger effect = higher value | AID 2648 | B-score at 10 µM | 310,000 compounds, 0.35% hits;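 active = fluorescence ratio B-score, a plate-corrected score, at least three library SD, with initial intensity B-score within 5 SD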
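Assay system: CHO-K1 cells stably expressing KCNQ1; Medium: assay buffer with matched DMSO; Also added: K+/Tl+ depolarizing stimulus; Dosing: single dose; Timing: dye 90 min, compound 20 min, room temperature; Measured by: kinetic FluxOR thallium fluorescence, 10-s 1-Hz baseline, 110-s post-stimulus read; Read-out: peak-minus-minimum fluorescence over initial fluorescence, negative-control normalized, B-scored.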
KCNK3 block: human KCNK3 channel inhibition, primary screen. O14649. CHO-KCNK3 thallium flux, FluxOR fluorescence; stronger effect = lower value. B-score at 10 µM. 340,000 compounds, 0.84% hits. AID 602410;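 active = B-score under library mean minus 4 SD, starting fluorescence ratio at most library mean plus 5 SD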;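 also: more negative B-score means stronger inhibition of thallium flux through KCNK3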
KCNK9 block: inhibitors of human KCNK9 two-pore domain potassium channel | AID 488922 | B-score at 10 µM | HEK293 KCNK9, FluxOR thallium flux fluorescence; stronger effect = lower value | 310,000 compounds, 1.2% hits;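 active = ratio B-score over 3 SD below the library mean, with starting fluorescence within 5 SD of its mean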;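 also: negative B-score means less thallium flux so channel inhibition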
Target sequence (Q9NPC2 whole entry, looked up, the tested form may be a part): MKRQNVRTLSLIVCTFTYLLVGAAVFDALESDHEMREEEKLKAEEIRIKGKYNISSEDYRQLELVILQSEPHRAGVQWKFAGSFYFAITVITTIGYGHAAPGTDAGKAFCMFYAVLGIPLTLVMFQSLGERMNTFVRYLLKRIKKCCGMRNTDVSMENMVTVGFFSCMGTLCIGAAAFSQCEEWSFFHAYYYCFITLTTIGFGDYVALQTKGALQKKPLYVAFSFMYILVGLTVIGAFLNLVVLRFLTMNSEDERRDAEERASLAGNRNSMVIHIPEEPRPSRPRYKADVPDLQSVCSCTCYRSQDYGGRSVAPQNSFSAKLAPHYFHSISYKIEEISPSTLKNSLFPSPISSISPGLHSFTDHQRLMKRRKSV
hERG rescue: hERG (human) protection from proarrhythmic block | Q12809 | AID 1511 | activation (rescue from dofetilide block), less the hit threshold, % at 10 µM | CHO-hERG, FluxOR thallium flux, dofetilide IC70 present | 310,000 compounds, 0.51% hits;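 active = activation above the mean of controls blocked by dofetilide plus 5 SD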;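 also: thallium influx through hERG after potassium depolarization seen as dye fluorescence rise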
* marks the source's active call; other numbers are inactive results. This is a sample that favours compounds with a hit; in the whole collection about 3.7% have one here.

How did CN(Cc1ccc(Cl)cc1)C(=O)COC(=O)CSc1ccc([N+](=O)[O-])cc1 do in these assays?
KCNK3 block: inactive

Results for COc1ccc(C=C2c3ccccc3C(=O)c3ccccc32)c(OC)c1 ?
KCNQ1 block: inactive; Kir21 block: 0.54; KCNQ1 act: inactive; KCNK3 block: inactive; KCNK9 block: -8.7*; hERG rescue: -5

What do the screens show for `CCCCCCC(C)n1[nH]c(=O)c2c(C)cc(C)nc21` (stereo not drawn)?
KCNQ1 block: inactive; Kir21 block: -0.76; KCNQ1 act: inactive; KCNK3 block: inactive; KCNK9 block: inactive; hERG rescue: -12

What do the screens show for `O=C(c1cc(F)ccc1F)C1CCCN(C(=O)c2cccs2)C1` (stereo not drawn)?
KCNQ1 block: inactive; Kir21 block: -1.4; KCNQ1 act: inactive; KCNK3 block: inactive; KCNK9 block: inactive; hERG rescue: -3

How did C=C(C)Cn1cnc2cc(C)c(C)cc21 do in these assays?
KCNQ1 block: inactive; Kir21 block: -1.4; KCNQ1 act: inactive; KCNK3 block: inactive; KCNK9 block: inactive; hERG rescue: 8.6*

Results for O=C(NC1CCC(O)CC1)c1ccc(NS(=O)(=O)c2cccc([N+](=O)[O-])c2)cc1 (stereo not drawn) ?
KCNK3 block: inactive

Results for CN(Cc1cnccn1)Cc1ccccc1OCC(O)CN1CCc2ccccc2C1 (stereo not drawn) ?
KCNQ1 block: inactive; Kir21 block: 0.67; KCNQ1 act: inactive; KCNK3 block: inactive; KCNK9 block: inactive; hERG rescue: -8

How did CC(C)c1ccccc1NC(=O)COC(=O)Cc1c[nH]c2ccccc12 do in these assays?
KCNQ1 block: inactive; Kir21 block: -5.4*; KCNQ1 act: inactive; KCNK3 block: inactive; KCNK9 block: inactive; hERG rescue: -9

Results for Cc1ccccc1OCCCc1c(C)n[nH]c1C ?
KCNQ1 block: inactive; Kir21 block: -2.2; KCNQ1 act: inactive; KCNK3 block: inactive; KCNK9 block: inactive; hERG rescue: -7

Results for Cc1ccc(C(=O)N(C)CCOc2ccccc2)cc1S(=O)(=O)N1CCOCC1 ?
KCNK3 block: inactive

Results for CC(OC(=O)C1CC2CCCC(C1)C2=O)C(=O)Nc1cccc([N+](=O)[O-])c1 (stereo not drawn) ?
KCNK3 block: inactive

What do the screens show for `Cc1ccc(C(C)C)c(OCCN(C)C)c1`?
KCNQ1 block: inactive; Kir21 block: -0.23; KCNQ1 act: inactive; KCNK3 block: inactive; KCNK9 block: inactive; hERG rescue: 6.6*

How did COc1ccc2oc(C(=O)N(Cc3ccco3)Cc3cccs3)c(C)c2c1 do in these assays?
KCNQ1 block: 9*; Kir21 block: -2.3; KCNQ1 act: inactive; KCNK3 block: inactive; KCNK9 block: inactive; hERG rescue: -17

What do the screens show for `N#CC1=C(N)Oc2ccc3ccc(O)cc3c2C1c1ccsc1` (stereo not drawn)?
KCNQ1 block: inactive; Kir21 block: -5*; KCNQ1 act: inactive; KCNK3 block: inactive; KCNK9 block: inactive; hERG rescue: -22

How did N#CCCN(C(=O)COC(=O)COc1ccccc1Cc1ccccc1)c1ccccc1 do in these assays?
KCNK3 block: inactive

How did COC(=O)CCN(C(=O)c1ccc([N+](=O)[O-])cc1)c1ccccn1 do in these assays?
KCNQ1 block: 11*; Kir21 block: 1.6; KCNQ1 act: inactive; KCNK3 block: inactive; KCNK9 block: inactive; hERG rescue: -9

What do the screens show for `O=[N+]([O-])c1cccc(/C=C/c2nc3ccc([N+](=O)[O-])cc3[nH]2)c1`?
KCNQ1 block: 9*; Kir21 block: 0.06; KCNQ1 act: inactive; KCNK3 block: inactive; KCNK9 block: inactive; hERG rescue: -35

How did COCCNC(=O)c1cccc(Nc2nc(-c3ccccc3)c3cc(Cl)ccc3n2)c1 do in these assays?
KCNQ1 block: inactive; Kir21 block: 1.9; KCNQ1 act: inactive; KCNK3 block: inactive; KCNK9 block: -6.8*; hERG rescue: -7

What do the screens show for `C=CCN1C(=O)/C(=C2/Sc3ccc(OC)cc3N2CC)SC1=S`?
KCNQ1 block: 6*; Kir21 block: 1.5; KCNQ1 act: inactive; KCNK3 block: inactive; KCNK9 block: inactive; hERG rescue: -4

How did O=C(Cn1ccc([N+](=O)[O-])n1)NCc1ccccc1 do in these assays?
KCNQ1 block: inactive; Kir21 block: 1.4; KCNQ1 act: inactive; KCNK3 block: inactive; KCNK9 block: inactive; hERG rescue: -10

Results for N#Cc1c(/N=C/c2cccs2)sc2c1CCCCC2 ?
KCNQ1 block: 6*; Kir21 block: 0.8; KCNQ1 act: inactive; KCNK3 block: inactive; KCNK9 block: inactive; hERG rescue: -17

What do the screens show for `c1ccc2c(NCC3CCCO3)nc(N3CCOCC3)nc2c1` (stereo not drawn)?
KCNQ1 block: inactive; Kir21 block: -0.7; KCNQ1 act: inactive; KCNK3 block: inactive; KCNK9 block: inactive; hERG rescue: -5

Results for CCOc1ccc(CCNC(=O)CN2C(=O)NC(CCSC)C2=O)cc1OCC (stereo not drawn) ?
KCNQ1 block: inactive; Kir21 block: -1.2; KCNQ1 act: inactive; KCNK3 block: inactive; KCNK9 block: inactive; hERG rescue: -4

How did O=C(NCc1ccccn1)C1CCN(Cc2cccc(OCc3ccccc3)c2)CC1 do in these assays?
KCNQ1 block: inactive; Kir21 block: -0.14; KCNQ1 act: 8*; KCNK3 block: inactive; KCNK9 block: inactive; hERG rescue: -6

What do the screens show for `N#Cc1nc(Cc2cccc3ccccc23)oc1NCCCn1ccnc1`?
KCNQ1 block: inactive; Kir21 block: -4.2; KCNQ1 act: inactive; KCNK3 block: inactive; KCNK9 block: inactive; hERG rescue: -10

How did OCCN(CCO)c1ccc(C(c2ccccc2Cl)c2ccc(N(CCO)CCO)cc2Cl)c(Cl)c1 do in these assays?
KCNQ1 block: inactive; Kir21 block: 2.5; KCNQ1 act: 11*; KCNK3 block: inactive; KCNK9 block: inactive; hERG rescue: -10

How did COCCNC(=O)C(c1ccncc1)N(C(=O)Cn1nnc2ccccc21)c1ccc(OC)cc1 (stereo not drawn) do in these assays?
KCNQ1 block: inactive; Kir21 block: -0.88; KCNQ1 act: inactive; KCNK3 block: inactive; KCNK9 block: inactive; hERG rescue: 5.0*

Results for COc1ccccc1C(CCNCc1ccccc1)c1ccc(OC(C)C)cc1 (stereo not drawn) ?
KCNQ1 block: inactive; Kir21 block: -6.3*; KCNQ1 act: inactive; KCNK3 block: inactive; KCNK9 block: inactive; hERG rescue: -20

Results for CC(Cc1cccs1)NC(=O)Nc1ccc(F)cc1 (stereo not drawn) ?
KCNQ1 block: inactive; Kir21 block: 0.29; KCNQ1 act: inactive; KCNK3 block: inactive; KCNK9 block: -6.6*; hERG rescue: -12

What do the screens show for `Cc1cccc(Cn2c(C(=O)OC(C)C)cc3c2ccn3C)c1`?
KCNQ1 block: 6*; Kir21 block: -0.39; KCNQ1 act: inactive; KCNK3 block: inactive; KCNK9 block: inactive; hERG rescue: -17
